Test results taken from ChEMBL document CHEMBL4196006, “Aryl thiosemicarbazones for the treatment of trypanosomatidic infections” (Eur J Med Chem, 2018).
Calls of active or inactive are those of the source. No cut-off for these calls is given here.

Assays:
[1] = target: T1, Pteridine reductase 1 (Leishmania major) (UniProt Q01782); experiment: Inhibition of Leishmania major PTR1 at 50 uM using H2B as substrate in presence of NADPH by photometric analysis relative to control
T1 sequence (whole entry): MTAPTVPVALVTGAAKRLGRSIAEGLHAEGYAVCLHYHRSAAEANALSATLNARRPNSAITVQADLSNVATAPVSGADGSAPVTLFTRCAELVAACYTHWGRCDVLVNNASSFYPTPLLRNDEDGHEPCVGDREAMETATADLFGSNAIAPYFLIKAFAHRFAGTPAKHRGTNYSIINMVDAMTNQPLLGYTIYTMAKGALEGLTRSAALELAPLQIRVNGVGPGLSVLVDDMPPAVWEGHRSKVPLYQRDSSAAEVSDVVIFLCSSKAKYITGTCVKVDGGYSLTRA

[2] = target: T2, Pteridine reductase, putative (Trypanosoma brucei) (UniProt Q581W1); experiment: Inhibition of Trypanosoma brucei PTR1 at 50 uM using H2B as substrate in presence of NADPH by photometric analysis relative to control
T2 sequence (whole entry): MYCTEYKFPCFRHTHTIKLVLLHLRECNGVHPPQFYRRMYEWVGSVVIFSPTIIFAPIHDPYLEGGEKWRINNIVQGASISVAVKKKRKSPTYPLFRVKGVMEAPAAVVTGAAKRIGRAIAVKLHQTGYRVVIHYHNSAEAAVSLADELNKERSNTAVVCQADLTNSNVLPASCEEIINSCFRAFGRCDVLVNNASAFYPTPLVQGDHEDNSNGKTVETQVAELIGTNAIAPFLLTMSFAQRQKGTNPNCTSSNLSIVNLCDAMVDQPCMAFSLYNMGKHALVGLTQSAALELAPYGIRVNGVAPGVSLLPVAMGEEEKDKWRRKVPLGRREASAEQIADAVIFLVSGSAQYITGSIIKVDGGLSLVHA

[3] = target: CYP2C9 (Homo sapiens, UniProt P11712); experiment: Inhibition of human microsomal CYP2C9 expressed in baculovirus infected BTI-TN-5B1-4 cells at 10 uM incubated for 30 mins by luciferase assay relative to control; assay type: ADME
Outline: (§1)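 CYP1A2, 2C9, 2C19, 2D6 and 3A4 in microsomes from baculovirus-infected insect cells, each with a P450-Glo luminogenic substrate. Inhibition read as loss of light; single-point at 10 μM, triplicate.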

[4] = target: hERG (KCNH2) (Homo sapiens, UniProt Q12809); experiment: Inhibition of human ERG at 10 uM incubated for 2 hrs by fluorescence polarisation assay relative to control
[5] = target: Aurora kinase B (Homo sapiens, UniProt Q96GD4); experiment: Inhibition of recombinant full-length human aurora B kinase expressed in baculovirus system at 10 uM using MBP as substrate incubated for 45 mins by ADP-glo kinase assay; conditions: probe MBP
Outline: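 Aurora B activity measured as ADP formation via coupled luciferase ADP-Glo luminescence; single-point at 10 μM, triplicate.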

[6] = target: T3, CYP1A2 (Homo sapiens, UniProt P05177); experiment: Inhibition of human microsomal CYP1A2 expressed in baculovirus infected BTI-TN-5B1-4 cells at 10 uM incubated for 30 mins by luciferase assay relative to control; assay type: ADME; outline: as §1
T3 sequence (P05177 whole entry): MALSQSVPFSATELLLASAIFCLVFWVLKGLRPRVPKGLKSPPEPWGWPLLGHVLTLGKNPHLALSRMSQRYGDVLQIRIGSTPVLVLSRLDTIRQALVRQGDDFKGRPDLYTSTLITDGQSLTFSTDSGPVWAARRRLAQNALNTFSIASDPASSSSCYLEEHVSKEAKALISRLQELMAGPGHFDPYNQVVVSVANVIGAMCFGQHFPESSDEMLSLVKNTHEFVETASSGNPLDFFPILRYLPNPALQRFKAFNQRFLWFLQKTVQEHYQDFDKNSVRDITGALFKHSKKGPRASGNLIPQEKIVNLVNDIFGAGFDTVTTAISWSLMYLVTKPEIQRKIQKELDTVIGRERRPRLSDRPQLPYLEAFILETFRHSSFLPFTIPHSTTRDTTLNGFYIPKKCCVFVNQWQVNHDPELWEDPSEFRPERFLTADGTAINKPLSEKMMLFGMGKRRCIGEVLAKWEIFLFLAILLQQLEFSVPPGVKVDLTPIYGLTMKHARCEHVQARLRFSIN

[7] = target: CYP2D6 (Homo sapiens, UniProt P10635); experiment: Inhibition of human microsomal CYP2D6 expressed in baculovirus infected BTI-TN-5B1-4 cells at 10 uM incubated for 30 mins by luciferase assay relative to control; assay type: ADME; outline: as §1
[8] = target: CYP2C19 (Homo sapiens, UniProt P33261); experiment: Inhibition of human microsomal CYP2C19 expressed in baculovirus infected BTI-TN-5B1-4 cells at 10 uM incubated for 30 mins by luciferase assay relative to control; assay type: ADME; outline: as §1
[9] = target: CYP3A4 (Homo sapiens, UniProt P08684); experiment: Inhibition of human microsomal CYP3A4 expressed in baculovirus infected BTI-TN-5B1-4 cells at 10 uM incubated for 30 mins by luciferase assay relative to control; assay type: ADME; outline: as §1
[10] = tested on: Trypanosoma cruzi; experiment: Antitrypanosomal activity against Trypanosoma cruzi amastigote form infected in human U2OS cells assessed as parasite growth inhibition at 50 uM after 72 hrs relative to control; assay type: functional; conditions: for inhibition of growth at 50 µM: read-out: GI
Outline: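 U2OS monolayers grown for 24 h, then infected with tissue-derived trypomastigotes of T. cruzi Y strain. Compounds were added 24 h after infection at 50 μM (single-point) or in dose-response, with 72 h exposure. Plates were fixed, stained and analysed by high-content imaging; activity was normalized to infected and non-infected controls. Means of at least two experiments; benznidazole as reference.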

[11] = tested on: Trypanosoma brucei; experiment: Antitrypanosomal activity against Trypanosoma brucei Lister 427 bloodstream form assessed as parasite growth inhibition at 50 uM after 72 hrs by SYBR Green assay relative to control; assay type: functional
[12] = tested on: Trypanosoma brucei; experiment: Potentiation of methotrexate-induced antitrypanosomal activity against Trypanosoma brucei Lister 427 bloodstream form at 10 uM after 72 hrs by resazurin dye-based assay relative to control; assay type: functional
[13] = tested on: Trypanosoma brucei; experiment: Potentiation of methotrexate-induced antitrypanosomal activity against Trypanosoma brucei Lister 427 bloodstream form at 10 uM after 72 hrs by resazurin dye-based assay; assay type: functional
[14] = Cytotoxicity against human 786-O cells assessed as inhibition of mitochondrial viability at 10 uM after 6 hrs by CMXRos staining based assay relative to control; assay type: cell-based, 786-0; conditions: read-out: INH
Outline: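 Mitochondrial toxicity monitored by MitoTracker Red CMXRos uptake and high-content imaging; compound at 10 μM, triplicate.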

[15] = tested on: Leishmania infantum; experiment: Antileishmanial activity against Leishmania infantum amastigote form assessed as parasite growth inhibition at 50 uM after 72 hrs by steady-Glo reagent based assay relative to control; assay type: functional; conditions: read-out: GI
Outline: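 Intramacrophage L. infantum amastigotes in THP-1-derived macrophages, tested at 50 μM or in dose-response. Plates held 72 h at 37 °C, 5% CO2. Medium was replaced by PBS, macrophages lysed, and parasites read by Steady-Glo luminescence. High-content imaging gave host cell number, infection ratio (infected/total cells) and parasites per infected cell. Values are means of at least two independent experiments.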

[16] = tested on: Trypanosoma brucei; experiment: Antitrypanosomal activity against Trypanosoma brucei Lister 427 bloodstream form at 10 uM after 72 hrs by resazurin dye-based assay relative to control; assay type: functional
[17] = Cytotoxicity against human U2OS cells assessed as viable cells at 50 uM after 72 hrs by MTT assay relative to control; assay type: cell-based; conditions: read-out: Activity
[18] = Cytotoxicity against human THP1 cells assessed as viable cells at 100 uM after 72 hrs by MTT assay relative to control; assay type: cell-based, THP-1; conditions: read-out: Activity
Outline: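 THP-1-derived macrophages exposed to compounds for 72 h, tested at 100 μM or in dose-response; viability read by MTT colorimetric assay.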

[19] = Cytotoxicity against human WI38 cells assessed as growth inhibition at 10 uM after 48 hrs by CellTiter-Glo assay relative to control; values are per cent of control; conditions: WI38 cells
[20] = Cytotoxicity against human A549 cells assessed as growth inhibition at 10 uM after 48 hrs by CellTiter-Glo assay relative to control; values are per cent of control; conditions: A549 cells

Chain of CYP3A4 (P08684 whole entry): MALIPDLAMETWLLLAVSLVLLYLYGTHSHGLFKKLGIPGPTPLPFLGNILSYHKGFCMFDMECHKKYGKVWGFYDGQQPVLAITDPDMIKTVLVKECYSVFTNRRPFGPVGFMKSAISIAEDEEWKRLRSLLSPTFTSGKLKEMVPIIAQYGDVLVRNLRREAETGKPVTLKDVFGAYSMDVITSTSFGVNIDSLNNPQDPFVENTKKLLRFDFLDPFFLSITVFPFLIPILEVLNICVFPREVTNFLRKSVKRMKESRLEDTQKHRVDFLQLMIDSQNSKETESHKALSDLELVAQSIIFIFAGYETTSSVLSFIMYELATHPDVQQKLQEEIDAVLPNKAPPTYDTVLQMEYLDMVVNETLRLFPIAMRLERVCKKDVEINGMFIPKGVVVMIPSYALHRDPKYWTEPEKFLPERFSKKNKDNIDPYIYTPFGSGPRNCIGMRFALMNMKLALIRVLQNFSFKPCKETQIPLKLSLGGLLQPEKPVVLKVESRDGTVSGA
Chain of CYP2D6 (P10635 whole entry): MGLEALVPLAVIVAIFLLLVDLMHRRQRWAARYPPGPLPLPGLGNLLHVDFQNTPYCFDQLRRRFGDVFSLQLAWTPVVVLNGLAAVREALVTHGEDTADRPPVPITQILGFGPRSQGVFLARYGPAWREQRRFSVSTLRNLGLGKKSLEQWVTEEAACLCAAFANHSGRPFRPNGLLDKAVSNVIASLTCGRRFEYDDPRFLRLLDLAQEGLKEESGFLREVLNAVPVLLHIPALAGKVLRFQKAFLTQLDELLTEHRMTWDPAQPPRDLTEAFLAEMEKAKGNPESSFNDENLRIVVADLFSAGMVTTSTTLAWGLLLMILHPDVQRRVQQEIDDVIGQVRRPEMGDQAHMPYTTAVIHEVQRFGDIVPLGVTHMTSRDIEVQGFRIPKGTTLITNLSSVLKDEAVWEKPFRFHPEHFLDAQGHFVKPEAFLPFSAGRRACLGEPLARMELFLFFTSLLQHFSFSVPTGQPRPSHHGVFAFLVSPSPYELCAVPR
Chain of hERG (KCNH2) (Q12809 whole entry): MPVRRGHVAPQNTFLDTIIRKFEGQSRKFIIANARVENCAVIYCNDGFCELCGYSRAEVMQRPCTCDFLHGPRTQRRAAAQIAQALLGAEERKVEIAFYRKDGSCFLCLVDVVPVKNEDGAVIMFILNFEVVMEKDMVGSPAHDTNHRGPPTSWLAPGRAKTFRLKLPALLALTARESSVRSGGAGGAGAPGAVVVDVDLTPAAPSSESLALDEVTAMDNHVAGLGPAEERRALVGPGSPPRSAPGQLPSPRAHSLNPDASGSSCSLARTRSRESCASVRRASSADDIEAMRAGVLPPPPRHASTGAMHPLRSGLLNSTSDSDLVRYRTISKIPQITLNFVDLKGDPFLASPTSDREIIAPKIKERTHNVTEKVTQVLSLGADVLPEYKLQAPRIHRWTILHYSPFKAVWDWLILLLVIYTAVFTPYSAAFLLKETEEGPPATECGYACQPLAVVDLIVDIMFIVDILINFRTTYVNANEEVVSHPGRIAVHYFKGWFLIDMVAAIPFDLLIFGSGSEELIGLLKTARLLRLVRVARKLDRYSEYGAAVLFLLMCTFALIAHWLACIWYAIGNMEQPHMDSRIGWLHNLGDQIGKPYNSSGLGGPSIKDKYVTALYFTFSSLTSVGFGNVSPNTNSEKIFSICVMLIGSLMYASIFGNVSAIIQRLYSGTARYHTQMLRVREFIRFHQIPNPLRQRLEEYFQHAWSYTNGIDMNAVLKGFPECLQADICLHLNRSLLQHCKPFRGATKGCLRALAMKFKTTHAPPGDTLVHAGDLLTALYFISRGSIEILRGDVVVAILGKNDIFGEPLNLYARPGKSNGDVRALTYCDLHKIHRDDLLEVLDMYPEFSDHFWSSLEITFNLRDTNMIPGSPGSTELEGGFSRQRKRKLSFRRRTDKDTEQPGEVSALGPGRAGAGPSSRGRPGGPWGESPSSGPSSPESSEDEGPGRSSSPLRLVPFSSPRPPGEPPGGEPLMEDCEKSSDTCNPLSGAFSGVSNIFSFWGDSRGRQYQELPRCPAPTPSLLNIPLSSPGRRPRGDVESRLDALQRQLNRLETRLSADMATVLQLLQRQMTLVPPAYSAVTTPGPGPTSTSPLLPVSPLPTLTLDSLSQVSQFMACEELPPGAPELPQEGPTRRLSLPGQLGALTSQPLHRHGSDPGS
Chain of CYP2C19 (P33261 whole entry): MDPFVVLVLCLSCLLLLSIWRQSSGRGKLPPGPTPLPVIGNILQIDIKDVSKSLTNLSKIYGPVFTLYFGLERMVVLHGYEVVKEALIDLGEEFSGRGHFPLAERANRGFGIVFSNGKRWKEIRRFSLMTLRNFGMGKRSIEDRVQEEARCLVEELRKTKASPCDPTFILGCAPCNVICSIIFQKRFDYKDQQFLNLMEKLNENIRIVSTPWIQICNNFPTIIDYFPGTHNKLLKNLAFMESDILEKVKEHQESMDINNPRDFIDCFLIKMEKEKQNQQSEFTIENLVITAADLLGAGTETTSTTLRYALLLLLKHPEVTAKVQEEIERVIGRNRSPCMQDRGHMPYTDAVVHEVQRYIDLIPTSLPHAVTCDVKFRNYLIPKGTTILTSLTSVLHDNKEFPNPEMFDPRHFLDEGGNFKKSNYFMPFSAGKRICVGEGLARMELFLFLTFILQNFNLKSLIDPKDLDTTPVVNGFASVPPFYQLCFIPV
Chain of Aurora kinase B (Q96GD4 whole entry): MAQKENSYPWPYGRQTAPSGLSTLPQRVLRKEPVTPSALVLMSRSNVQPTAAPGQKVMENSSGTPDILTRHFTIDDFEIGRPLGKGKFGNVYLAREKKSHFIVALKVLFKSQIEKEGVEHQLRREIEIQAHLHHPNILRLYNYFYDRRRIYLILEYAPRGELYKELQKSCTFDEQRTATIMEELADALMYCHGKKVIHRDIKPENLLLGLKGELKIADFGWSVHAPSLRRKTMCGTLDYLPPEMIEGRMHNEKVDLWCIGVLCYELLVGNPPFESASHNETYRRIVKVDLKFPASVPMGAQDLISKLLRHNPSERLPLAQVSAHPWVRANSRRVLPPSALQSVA
Chain of CYP2C9 (P11712 whole entry): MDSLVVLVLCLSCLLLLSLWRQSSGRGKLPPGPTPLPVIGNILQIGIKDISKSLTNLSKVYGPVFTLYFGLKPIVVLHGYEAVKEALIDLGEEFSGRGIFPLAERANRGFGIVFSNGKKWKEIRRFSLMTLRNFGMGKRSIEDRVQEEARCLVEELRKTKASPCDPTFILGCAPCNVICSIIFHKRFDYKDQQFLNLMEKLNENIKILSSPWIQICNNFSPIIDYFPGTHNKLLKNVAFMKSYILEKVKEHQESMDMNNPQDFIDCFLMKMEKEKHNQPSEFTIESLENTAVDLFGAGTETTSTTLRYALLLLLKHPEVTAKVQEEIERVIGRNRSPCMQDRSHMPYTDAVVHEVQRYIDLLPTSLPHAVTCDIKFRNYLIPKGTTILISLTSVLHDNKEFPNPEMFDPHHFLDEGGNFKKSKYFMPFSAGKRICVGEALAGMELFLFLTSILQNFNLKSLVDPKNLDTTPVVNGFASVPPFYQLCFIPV

| inhibition [1] [%] | inhibition [2] | inhibition at 0.5 h, 10 µM [3] [%] | inhibition at 0.75 h, 10 µM [5] [%] | inhibition at 0.5 h, 10 µM [6] [%] | inhibition at 0.5 h, 10 µM [7] [%] | inhibition at 0.5 h, 10 µM [8] [%] | inhibition at 0.5 h, 10 µM [9] [%] | Structure (SMILES) | inhibition at 2 h, 10 µM [4] [%] | inhibition of growth at 50 µM [10] [%] | further results |
| --- | --- | --- | --- | --- | --- | --- | --- | --- | --- | --- | --- |
| 18.2 | 19.6% | -21.1 | -5.27 | -5.15 | -3.36 | -42.9 | -24.4 | NC(=S)N/N=C/c1ccc(O)cc1 | 7.48 | – | – |
| – | – | – | – | – | – | – | – | Nc1nnc(-c2cccc(-c3ccccc3)c2)s1 | – | – | growth inhibition (GI) [10]: inactive |
| 1.75 | inactive | 4.24 | -5.27 | 38.3 | 8.57 | -20.7 | -8.16 | Cc1ccsc1/C=N/NC(N)=S | -5.98 | 24.9 | inhibition of growth at 50 µM ([11]; Lister 427, 72 h, read-out: GI): 17.3%; Activity [12]: 34.17%; PF [13]: 1.05; cytotoxicity at 6 h, 10 µM [14]: 2.15%; inhibition of growth at 50 µM [15]: 8.28%; Activity [16]: 8.33%; viability at 72 h, 50 µM [17]: 95.8%; viability at 72 h, 100 µM [18]: 76%; cell growth (% of control) at 48 h, 10 µM [19]: 85.4%; cell growth (% of control) at 48 h, 10 µM [20]: 91.9% |
| – | – | – | – | – | – | – | – | COc1ccc(-c2nnc(N)s2)cc1OC | – | 30.2 | – |
| – | – | – | – | – | – | – | – | Nc1nnc(-c2cccc(Br)c2)s1 | – | 41.6 | – |
| 56.5 | 30.7% | -7.51 | -12.2 | -6.6 | -9.48 | -49.1 | -7.74 | NC(=S)N/N=C/c1ccc(O)c(O)c1 | 4.17 | – | – |
| – | – | – | – | – | – | – | – | Nc1nnc(-c2ccc(-c3ccccc3)cc2)s1 | – | 31.2 | – |
| – | – | – | – | – | – | – | – | COc1cccc(OC)c1-c1nnc(N)s1 | – | 27.1 | – |
| – | – | – | – | – | – | – | – | Nc1nnc(-c2ccc(OCc3ccc(Cl)c(Cl)c3)cc2)s1 | – | 14.5 | – |
| – | – | – | – | – | – | – | – | COc1ccccc1-c1nnc(N)s1 | – | – | growth inhibition (GI) [10]: inactive |
| – | – | – | – | – | – | – | – | Nc1nnc(-c2ccc(O)c(O)c2)s1 | – | 16.6 | – |
| 9.38 | inactive | 24.3 | -9.56 | 76.8 | 27.3 | -14.9 | -10.6 | N/C(S)=N/N=C/c1ccc(Cl)c(Cl)c1 | -9.32 | 23.1 | growth inhibition (GI) [11]: inactive; Activity [12]: 84%; PF [13]: 1.36; cytotoxicity at 6 h, 10 µM [14]: 5.87%; inhibition of growth at 50 µM [15]: 17.6%; Activity [16]: 37.33%; viability at 72 h, 50 µM [17]: 101%; viability at 72 h, 100 µM [18]: 56.4%; cell growth (% of control) at 48 h, 10 µM [19]: 107%; cell growth (% of control) at 48 h, 10 µM [20]: 100% |
| 2.62 | 10.2% | 7.46 | -14.2 | 11.5 | -13.1 | -20.7 | -4.06 | C/C(=N\NC(N)=S)c1ccc(N)cc1 | 6.38 | 51.8 | growth inhibition (GI) [11]: inactive; Activity [12]: 75.17%; PF [13]: 2.6; cytotoxicity at 6 h, 10 µM [14]: -5.04%; inhibition of growth at 50 µM [15]: 9.54%; Activity [16]: 4.67%; viability at 72 h, 50 µM [17]: 113%; viability at 72 h, 100 µM [18]: 95.2%; cell growth (% of control) at 48 h, 10 µM [19]: 83.1%; cell growth (% of control) at 48 h, 10 µM [20]: 141% |
| – | – | – | – | – | – | – | – | COc1ccc(-c2cccc(-c3nnc(N)s3)c2)cc1OC | – | 14.6 | – |
| 20.7 | 20.1% | -19.2 | -7.72 | -9.14 | -20.5 | -30.2 | -24.4 | COc1ccc(/C=N/NC(N)=S)cc1OC | 4.1 | – | – |
| – | – | – | – | – | – | – | – | Nc1nnc(-c2cccc(-c3ccc4c(c3)OCO4)c2)s1 | – | – | growth inhibition (GI) [10]: inactive |
| – | – | – | – | – | – | – | – | COc1cc(-c2nnc(N)s2)cc(OC)c1OC | – | – | growth inhibition (GI) [10]: inactive |
| – | – | – | – | – | – | – | – | Nc1nnc(-c2ccc(Cl)c(Cl)c2)s1 | – | 23.4 | – |
| 9.85 | 9.78% | -7.31 | -0.27 | 7.06 | 22.2 | -20.3 | -9.76 | COc1cc(/C=N/NC(N)=S)ccc1O | 6.07 | – | – |
| 9.19 | 5.67% | -19.8 | -16.9 | 29.6 | -8.91 | -52.9 | -23.2 | COc1ccccc1/C=N/NC(N)=S | 5.91 | – | – |
| – | – | – | – | – | – | – | – | Nc1nnc(-c2ccco2)s1 | – | – | growth inhibition (GI) [10]: inactive |
| – | – | – | – | – | – | – | – | Nc1nnc(/C=C/c2ccccc2)s1 | – | 82 | – |
